The source made the active and inactive calls. No cut-off for these calls is given here.
How the values were obtained:
[1] = target: T1, DNA topoisomerase 1 (Homo sapiens) (UniProt P11387); experiment: Inhibition of recombinant topoisomerase 1 (unknown origin) assessed as DNA cleavage using 3'-[32P]-labeled 117-bp DNA oligonucleotide at 1 uM by PAGE assay; parameters: Activity: scale not given: the % may be the effect or the level left
T1 sequence (whole entry): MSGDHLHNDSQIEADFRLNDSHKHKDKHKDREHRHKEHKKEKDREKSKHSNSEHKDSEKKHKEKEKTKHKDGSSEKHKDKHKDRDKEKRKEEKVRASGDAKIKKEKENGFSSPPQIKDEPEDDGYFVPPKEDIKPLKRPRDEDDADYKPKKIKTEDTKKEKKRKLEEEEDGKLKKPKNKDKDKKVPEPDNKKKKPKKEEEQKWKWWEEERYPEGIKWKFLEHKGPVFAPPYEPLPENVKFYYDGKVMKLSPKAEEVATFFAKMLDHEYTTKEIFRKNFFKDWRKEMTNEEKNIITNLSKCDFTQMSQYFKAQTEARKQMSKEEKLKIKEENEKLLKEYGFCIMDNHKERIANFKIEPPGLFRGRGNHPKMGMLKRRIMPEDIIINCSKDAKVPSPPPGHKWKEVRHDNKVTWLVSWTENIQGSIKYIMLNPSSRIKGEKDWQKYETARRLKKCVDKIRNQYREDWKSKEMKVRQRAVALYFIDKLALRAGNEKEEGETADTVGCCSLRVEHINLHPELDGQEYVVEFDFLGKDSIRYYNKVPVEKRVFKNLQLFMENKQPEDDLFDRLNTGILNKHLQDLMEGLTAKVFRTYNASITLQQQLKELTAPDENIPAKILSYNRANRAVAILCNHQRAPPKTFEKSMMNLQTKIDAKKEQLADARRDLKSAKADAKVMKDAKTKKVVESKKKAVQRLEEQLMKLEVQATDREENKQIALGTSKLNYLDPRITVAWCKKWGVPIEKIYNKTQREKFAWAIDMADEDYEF
In short: (§1)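 Approx. 2 nM 3′-[³²P]-labeled double-stranded DNA incubated with recombinant Top1 and compound at 0.1, 1, 10 or 100 μM for 20 min at 25 °C. Stopped with 0.5% SDS and run on a denaturing gel. […] Run twice.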

[2] = Growth inhibition of human NCI60 cells assessed as cell growth at 10 uM; format: functional; conditions: read-out: Activity
In short: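 NCI-60 single-dose screen at 10 μM across ~60 human cancer cell lines. Reported as growth percent relative to vehicle-treated control, averaged over all lines tested as a mean growth percent.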

[3] = Growth inhibition of human SF539 cells by five-dose growth inhibition assay; format: functional; conditions: SF-539
HOP-62 = experiment: Growth inhibition of human HOP62 cells by five-dose growth inhibition assay; format: functional
HCT-116 = experiment: Growth inhibition of human HCT116 cells by five-dose growth inhibition assay; format: functional
DU-145 = experiment: Growth inhibition of human DU145 cells by five-dose growth inhibition assay; format: functional
OVCAR-3 = experiment: Growth inhibition of human OVCAR3 cells by five-dose growth inhibition assay; format: functional
MCF7 = experiment: Growth inhibition of human MCF7 cells by five-dose growth inhibition assay; format: functional
SN12C = experiment: Growth inhibition of human SN12C cells by five-dose growth inhibition assay; format: functional
UACC-62 = experiment: Growth inhibition of human UACC62 cells by five-dose growth inhibition assay; format: functional
[4] = target: T1, DNA topoisomerase 1 (Homo sapiens); experiment: Inhibition of recombinant topoisomerase 1 (unknown origin) assessed as DNA cleavage using 3'-[32P]-labeled 117-bp DNA oligonucleotide at 0.1 uM by PAGE assay; in short: as §1
[5] = target: T1, DNA topoisomerase 1 (Homo sapiens); experiment: Inhibition of recombinant topoisomerase 1 (unknown origin) assessed as DNA cleavage using 3'-[32P]-labeled 117-bp DNA oligonucleotide at 10 uM by PAGE assay; in short: as §1
[6] = target: T1, DNA topoisomerase 1 (Homo sapiens); experiment: Inhibition of recombinant topoisomerase 1 (unknown origin) assessed as DNA cleavage using 3'-[32P]-labeled 117-bp DNA oligonucleotide at 100 uM by PAGE assay; in short: as §1

| SMILES | Activity [1] | growth at 10 µM [2] | GI50 [3] | GI50 (HOP-62) | GI50 (HCT-116) | GI50 (DU-145) | GI50 (OVCAR-3) | GI50 (MCF7) | GI50 (SN12C) | GI50 (UACC-62) | inhibition [4] | inhibition [1] | inhibition [5] | inhibition [6] |
| --- | --- | --- | --- | --- | --- | --- | --- | --- | --- | --- | --- | --- | --- | --- |
| O=C1c2ccccc2-c2c1c1ccc([N+](=O)[O-])cc1c(=O)n2CCCN1CCOCC1 | 70% | – | – | – | – | – | – | – | – | – | – | – | – | – |
| O=C1c2ccccc2-c2c1c1ccncc1c(=O)n2CCCn1ccnc1 | 20% | 47.5% | – | – | – | – | – | – | – | – | – | – | – | – |
| O=C1c2ccccc2-c2c1c1ccc(F)cc1c(=O)n2C[C@H](O)CO | 50% | 61.1% | – | – | – | – | – | – | – | – | – | – | – | – |
| O=C1c2ccccc2-c2c1c1ccc(Cl)cc1c(=O)n2C[C@H](O)CO | 50% | 14.5% | 417 nM | 692 nM | 437 nM | 2090 nM | 2240 nM | 257 nM | 977 nM | 398 nM | – | – | – | – |
| CS(=O)(=O)c1ccc2c3c(n(C[C@H](O)CO)c(=O)c2c1)-c1ccccc1C3=O | 50% | 96.7% | – | – | – | – | – | – | – | – | – | – | – | – |
| CSc1ccc2c3c(n(C[C@H](O)CO)c(=O)c2c1)-c1ccccc1C3=O | 20% | 39.7% | 2340 nM | 1820 nM | 741 nM | 2510 nM | 4370 nM | 427 nM | 1950 nM | 1380 nM | – | – | – | – |
| COC(=O)c1ccc2c3c(n(CCCn4ccnc4)c(=O)c2c1)-c1ccccc1C3=O | 50% | 62.1% | 490 nM | 589 nM | 398 nM | 692 nM | 100000 nM | 316 nM | 525 nM | 100000 nM | – | – | – | – |
| O=C1c2ccccc2-c2c1c1ccc(C(F)(F)F)cc1c(=O)n2CCCn1ccnc1 | 20% | 6.57% | 1290 nM | 407 nM | 646 nM | 1100 nM | 1510 nM | 257 nM | 1780 nM | 537 nM | – | – | – | – |
| CS(=O)(=O)c1ccc2c3c(n(CCCn4ccnc4)c(=O)c2c1)-c1ccccc1C3=O | 50% | 59.4% | – | – | – | – | – | – | – | – | – | – | – | – |
| O=C1c2ccccc2-c2c1c1ccc(I)cc1c(=O)n2CCCN1CCOCC1 | 20% | 96% | – | – | – | – | – | – | – | – | Active | Active | Active | Active |
| O=C1c2ccccc2-c2c1c1ccc(Cl)cc1c(=O)n2CCCn1ccnc1 | 75% | 0.06% | 204 nM | – | – | – | – | 31 nM | 110 nM | 74 nM | Active | Active | Active | Active |
| N#Cc1ccc2c3c(n(CCCN4CCOCC4)c(=O)c2c1)-c1ccccc1C3=O | 50% | 102% | – | – | – | – | – | – | – | – | – | – | – | – |
| CN(C)CCCn1c2c(c3ccncc3c1=O)C(=O)c1ccccc1-2 | 50% | – | 708 nM | – | – | 977 nM | – | 331 nM | 955 nM | – | – | – | – | – |
| CC[C@@]1(O)C(=O)OCc2c1cc1n(c2=O)Cc2cc3c(CN(C)C)c(O)ccc3nc2-1 [TOPOTECAN] | 100% | – | 10 nM | – | 30 nM | – | – | – | 20 nM | – | – | – | – | – |
| COC(=O)c1ccc2c3c(n(CCCN4CCOCC4)c(=O)c2c1)-c1ccccc1C3=O | 20% | 87.5% | – | – | – | – | – | – | – | – | – | – | – | – |
| O=C1c2ccccc2-c2c1c1ccc([N+](=O)[O-])cc1c(=O)n2C[C@H](O)CO | 100% | – | – | – | – | – | – | – | – | – | – | – | – | – |
